In ChEMBL document CHEMBL1909500, “Synthesis and in vitro anticancer activity of 6,7-methylenedioxy (or 5-hydroxy-6-methoxy)-2-(substituted selenophenyl)quinolin-4-one analogs” (Eur J Med Chem, 2011):
The source made the active and inactive calls. The calls are words filed in the database; no cut-off is given here.

Assays:
[1] = Anticancer activity against human Hs 578T cells after 48 hrs by MTT assay; assay type: functional
NCI-H226 = test: Anticancer activity against human NCI-H226 cells after 48 hrs by MTT assay; assay type: functional; conditions: NCI-H226, 48 h
HCT-116 = test: Anticancer activity against human HCT116 cells after 48 hrs by MTT assay; assay type: functional; conditions: HCT-116, 48 h
NCI-H460 = test: Anticancer activity against human NCI-H460 cells after 48 hrs by MTT assay; assay type: functional; conditions: NCI-H460, 48 h
IGROV-1 = test: Anticancer activity against human IGROV1 cells after 48 hrs by MTT assay; assay type: functional; conditions: IGROV-1, 48 h
HL-60 [2] = test: Induction of cell cycle arrest at G2/M phase in human HL60 cells assessed as decrease in cyclin B1 expression at 0.1 to 1.0 uM after 24 hrs by Western blot analysis; assay type: functional, cell-based
Method in brief: (§1)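 HL-60 cells at 2 × 10⁵/mL were exposed to the indicated concentrations for 24 h, washed in PBS and lysed for total protein. Immunoblots used HRP-linked secondary antibodies with ECL detection. Cyclin B1, CDK1, caspase-3 (17 kDa active form) and PARP (85 kDa fragment) were quantified and normalised to β-actin.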

BT-549 = test: Anticancer activity against human BT549 cells after 48 hrs by MTT assay; assay type: functional; conditions: BT-549, 48 h
HL-60 [3] = test: Induction of apoptosis in human HL60 cells assessed as PARP cleavage at 0.1 to 1.0 uM after 24 hrs by Western blot analysis; assay type: functional, cell-based; method in brief: as §1
TK-10 = test: Anticancer activity against human TK10 cells after 48 hrs by MTT assay; assay type: functional; conditions: TK-10, 48 h
HCT-15 = test: Anticancer activity against human HCT15 cells after 48 hrs by MTT assay; assay type: functional; conditions: HCT-15, 48 h
HL-60 [4] = test: Cell cycle arrest in human HL60 assessed as cell accumulation in G0/G1 phase at 1 uM after 24 hrs pretreated with pan-caspase inhibitor z-VAD-fmk for 3 hrs by propidium iodide staining-based flow cytometric analysis; assay type: functional; parameters: scale not given: the % may be the effect or the level left
Method in brief: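 HL-60 cells were preincubated for 3 h with or without the pan-caspase inhibitor z-VAD-fmk, then co-exposed to compound at 1 μM for 24 h. Cells were washed in PBS and fixed overnight in ice-cold 70% ethanol at −20 °C. They were stained for 30 min in the dark with propidium iodide 4 μg/mL, 0.1 mg/ml RNase and 1% Triton X-100. DNA content was read on a FACScan flow cytometer.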

MDA-MB-435 = test: Anticancer activity against human MDA-MB-435 cells after 48 hrs by MTT assay; assay type: functional; conditions: MDA-MB-435, 48 h
K562 = test: Anticancer activity against human K562 cells after 48 hrs by MTT assay; assay type: functional; conditions: K562, 48 h
[5] = read-out: pLC50 (the source's name) (converted)

Structure (SMILES): Cc1ccc(-c2cc(=O)c3cc4c(cc3[nH]2)OCO4)[se]1
- GI50 [1]: 347 nM
- CC50 [1, 5]: > 100000 nM
- TGI ([1]; read-out: pTGI): > 100000 nM
- GI50 (NCI-H226): 389 nM
- CC50 (NCI-H226; [5]): > 100000 nM
- TGI (NCI-H226; read-out: pTGI): > 100000 nM
- GI50 (HCT-116): 288 nM
- CC50 (HCT-116; [5]): > 100000 nM
- TGI (HCT-116; read-out: pTGI): > 100000 nM
- GI50 (NCI-H460): 331 nM
- CC50 (NCI-H460; [5]): > 100000 nM
- TGI (NCI-H460; read-out: pTGI): > 100000 nM
- GI50 (IGROV-1): 145 nM
- CC50 (IGROV-1; [5]): > 100000 nM
- TGI (IGROV-1; read-out: pTGI (converted)): 457 nM
- Activity (HL-60 [2]): Active
- GI50 (BT-549): 447 nM
- CC50 (BT-549; [5]): > 100000 nM
- TGI (BT-549; read-out: pTGI): > 100000 nM
- Activity (HL-60 [3]): Active
- GI50 (TK-10): 10000 nM
- CC50 (TK-10; [5]): > 100000 nM
- TGI (TK-10; read-out: pTGI): > 100000 nM
- GI50 (HCT-15): 339 nM
- CC50 (HCT-15; [5]): > 100000 nM
- TGI (HCT-15; read-out: pTGI): > 100000 nM
- Activity (HL-60 [4]): 8.3%
- GI50 (MDA-MB-435): 52.5 nM
- CC50 (MDA-MB-435; [5]): > 100000 nM
- TGI (MDA-MB-435; read-out: pTGI (converted)): 427 nM
- GI50 (K562): 282 nM
- CC50 (K562; [5]): > 100000 nM
- TGI (K562; read-out: pTGI): > 100000 nM
